Reference: ChEMBL document CHEMBL1125416, “Synthesis and antiulcer activity of novel 5-(2-ethenyl substituted)-3(2H)-furanones” (1992)

Experiments:
Rattus norvegicus [1] = assay: Inhibitory activity against ethanol-induced lesions, which was administered after 1 hr of oral dosing in pylorus-ligated rat model.; format: functional
Rattus norvegicus [2] = species on record: Rattus norvegicus; assay: Effective dose that inhibits formation of induced gastric lesions.; format: functional; details: Stomach
Summary of the method: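 Male Sprague-Dawley rats (180–210 g), fasted 18–24 h with water allowed, dosed orally 1 h before absolute ethanol (1 mL/rat po) and killed 1 h later. Lesions scored blind by size (mm²) and number, expressed as % inhibition versus vehicle mean. Groups of ≥10 rats; Dunnett's test (p < 0.01).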

Rattus norvegicus [3] = assay: Inhibitory activity In the indomethacin model at a dose of 120 mg/kg perorally; format: functional; details: route oral
Summary of the method: (§1)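 In male Sprague-Dawley rats (120–170 g) fasted 18 h with water ad libitum, oral test compound was given 30 min before indomethacin (20 mg/kg po). Rats killed by cervical dislocation 4 h later; stomachs opened along the greater curvature, rinsed, and lesions graded by size and number. Percent inhibition versus control, ≥10 rats per group.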

Rattus norvegicus [4] = assay: Evaluated for the duration of cytoprotective effect, in Ethanol-Necrosis model, that causes inhibition of ulceration. Absolute ethanol was administered at 8 hr after dosing; format: functional; set-up: concentration or dose not given beside the values
Summary of the method: (§2)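 Male Sprague-Dawley rats (180–210 g), fasted 18–24 h with water available, dosed orally with drug or vehicle 4, 6 or 8 h before absolute ethanol (1 mL per rat po). Rats killed 1 h after ethanol, stomachs kept moist with saline and scored blind by ulcer size (mm²) and number per size class. Percent inhibition is taken against the vehicle group mean score.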

Rattus norvegicus [5] = assay: Inhibitory activity in acidified aspirin model at a dose of 50 mg/kg perorally; format: functional; details: route oral
Summary of the method: (§3)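 Male Sprague-Dawley rats (120–180 g), fasted 18–24 h with water ad libitum. Compound or vehicle given po (10 mL/kg) 30 min before acidified aspirin (aspirin powder in 0.35 M HCl, 5 mL/kg po). Stomachs excised 5 h after aspirin and graded by ulcer size and number. Percent inhibition versus vehicle, ≥10 rats per group.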

Rattus norvegicus [6] = assay: Inhibition against ethanol-induced lesions which was administered after 1 hr at a oral dosing of 25 mg/kg in pylorus-ligated rat model; format: functional
Rattus norvegicus [7] = assay: Evaluated for the duration of cytoprotective effect, in Ethanol-Necrosis model, that causes inhibition of ulceration. Absolute ethanol was administered at 4 hr after dosing; format: functional; set-up: concentration or dose not given beside the values; summary of the method: as §2
Rattus norvegicus [8] = assay: Inhibition against ethanol-induced lesions which was administered after 1 hr at a oral dosing of 10 mg/kg in pylorus-ligated rat model; format: functional
Rattus norvegicus [9] = assay: Inhibitory activity In acidified aspirin model at a dose of 16 mg/kg perorally; format: functional; details: route oral; summary of the method: as §3
Rattus norvegicus [10] = assay: Inhibitory activity in the indomethacin model at a dose of 40 mg/kg perorally; format: functional; details: route oral; summary of the method: as §1
Rattus norvegicus [11] = assay: Inhibitory activity In acidified aspirin model at a dose of 40 mg/kg perorally; format: functional; details: route oral; summary of the method: as §3
Rattus norvegicus [12] = assay: Inhibitory activity In the indomethacin model at a dose of 111 mg/kg perorally; format: functional; details: route oral; summary of the method: as §1
Rattus norvegicus [13] = assay: Compound was evaluated for the duration of cytoprotective effect, in Ethanol-Necrosis model, that causes inhibition of ulceration. Absolute ethanol was administered at 6 hr after dosing; format: functional; summary of the method: as §2
Rattus norvegicus [14] = assay: Compound was tested for inhibition against ethanol-induced lesions which was administered after 1 hr of oral dosing in rat ethanol-necrosis model
Rattus norvegicus [15] = assay: Compound was tested for inhibition against ethanol-induced lesions which was administered after 1 hr of at a oral dosing of 25 mg/kg in pylorus-ligated rat model; format: functional
Rattus norvegicus [16] = species on record: Rattus norvegicus; assay: Inhibitory activity In acidified aspirin model; format: functional; summary of the method: as §3
Rattus norvegicus [17] = species on record: Rattus norvegicus; assay: Inhibitory activity In the indomethacin model.; format: functional; summary of the method: as §1
Rattus norvegicus [18] = assay: Compound was evaluated for the duration of cytoprotective effect, in Ethanol-Necrosis model, that causes inhibition of ulceration. Absolute ethanol was administered at 8 hr after dosing; format: functional; summary of the method: as §2

CC1(C)OC(/C=C/c2ccc(C#N)cc2)=CC1=O
ED50 (Rattus norvegicus [1]): 12 mg/kg | ED50 (Rattus norvegicus [2]): 50 mg/kg | inhibition in vivo at 120 mg/kg (Rattus norvegicus [3]): 70% | Inhibition (Rattus norvegicus [4]): 66% | inhibition in vivo at 50 mg/kg (Rattus norvegicus [5]): 23%

CC1(C)OC(/C=C/c2ccc(C(F)(F)F)cc2)=CC1=O
inhibition in vivo at 25 mg/kg (Rattus norvegicus [6]): 30%

CSc1ccc(/C=C/C2=CC(=O)C(C)(C)O2)cc1
inhibition in vivo at 25 mg/kg (Rattus norvegicus [6]): 5%

CC1(c2ccccc2)OC(/C=C/c2ccccn2)=CC1=O (configuration not stated)
ED50 (Rattus norvegicus [1]): 5 mg/kg | ED50 (Rattus norvegicus [2]): 40 mg/kg | Inhibition (Rattus norvegicus [7]): 28%

CC1(C)OC(/C=C/c2cc3ccccc3s2)=CC1=O
inhibition in vivo at 10 mg/kg (Rattus norvegicus [8]): 17%

CC1(C)OC(/C=C/c2ccoc2)=CC1=O
inhibition in vivo at 10 mg/kg (Rattus norvegicus [8]): 32%

CC1(c2ccccc2)OC(/C=C/c2cccnc2)=CC1=O (configuration not stated)
inhibition in vivo at 10 mg/kg (Rattus norvegicus [8]): 44%

CC1(C)OC(/C=C/c2ccsc2)=CC1=O
ED50 (Rattus norvegicus [1]): 4 mg/kg | ED50 (Rattus norvegicus [2]): 16 mg/kg | inhibition in vivo at 16 mg/kg (Rattus norvegicus [9]): 0% | inhibition in vivo at 40 mg/kg (Rattus norvegicus [10]): 65% | Inhibition (Rattus norvegicus [4]): 62%

CC1(C)OC(c2ccc(Br)cc2)=CC1=O
inhibition in vivo at 25 mg/kg (Rattus norvegicus [6]): 36%

CC1(C)OC(/C=C/c2ccccn2)=CC1=O
ED50 (Rattus norvegicus [1]): 10 mg/kg | ED50 (Rattus norvegicus [2]): 40 mg/kg | inhibition in vivo at 40 mg/kg (Rattus norvegicus [11]): 77% | inhibition in vivo at 111 mg/kg (Rattus norvegicus [12]): 72% | Inhibition (Rattus norvegicus [7]): 67% | Inhibition (Rattus norvegicus [4]): 76%

CC1(c2ccc(F)cc2)OC(/C=C/c2ccsc2)=CC1=O (configuration not stated)
inhibition in vivo at 10 mg/kg (Rattus norvegicus [8]): 22%

Cn1cccc1/C=C/C1=CC(=O)C(C)(C)O1
inhibition in vivo at 10 mg/kg (Rattus norvegicus [8]): 32%

CC1(C)OC(/C=C/C=C/c2ccc(Cl)cc2)=CC1=O
inhibition in vivo at 10 mg/kg (Rattus norvegicus [8]): 33%

CC1(C)OC(/C=C/c2ccc(Cl)cc2)=CC1=O
ED50 (Rattus norvegicus [2]): 40 mg/kg | Inhibition (Rattus norvegicus [7]): 51%

CC1(C)OC(/C=C/c2cnccn2)=CC1=O
inhibition in vivo at 10 mg/kg (Rattus norvegicus [8]): 56%

CC1(c2ccccc2)OC(/C=C/c2ccc(C#N)cc2)=CC1=O (configuration not stated)
inhibition in vivo at 10 mg/kg (Rattus norvegicus [8]): 4%

CC1(C)OC(c2ccc(C(F)(F)F)cc2)=CC1=O
inhibition in vivo at 25 mg/kg (Rattus norvegicus [6]): 39%

CC1(C)OC(/C=C/c2ccc(Cl)cc2Cl)=CC1=O
inhibition in vivo at 25 mg/kg (Rattus norvegicus [6]): 20%

CC1(C)OC(/C=C/c2cccnc2)=CC1=O
ED50 (Rattus norvegicus [1]): 9 mg/kg | ED50 (Rattus norvegicus [2]): 40 mg/kg | Inhibition (Rattus norvegicus [7]): 43% | Inhibition (Rattus norvegicus [4]): 40% | Inhibition (Rattus norvegicus [13]): 60%

CC1(C)OC(/C=C/c2ccc(F)c(F)c2)=CC1=O
Inhibition (Rattus norvegicus [14]): 47%

CC1(C)OC(/C=C/c2ccc(F)cc2F)=CC1=O
ED50 (Rattus norvegicus [1]): 11 mg/kg | ED50 (Rattus norvegicus [2]): 100 mg/kg | Inhibition (Rattus norvegicus [7]): 42%

CC1(c2ccc(F)cc2)OC(/C=C/c2ccccn2)=CC1=O (configuration not stated)
ED50 (Rattus norvegicus [1]): 3.5 mg/kg

CC1(C)OC(/C=C/c2ccc3ccccc3c2)=CC1=O
inhibition in vivo at 25 mg/kg (Rattus norvegicus [6]): 43%

CC1(c2ccccc2)OC(/C=C/c2ccncc2)=CC1=O (configuration not stated)
ED50 (Rattus norvegicus [1]): 6 mg/kg | ED50 (Rattus norvegicus [2]): 24 mg/kg | Inhibition (Rattus norvegicus [7]): 31%

CC1(C)OC(/C=C/c2cccc(C#N)c2)=CC1=O
inhibition in vivo at 10 mg/kg (Rattus norvegicus [8]): 68%

CC1(C)OC(/C=C/c2cccs2)=CC1=O
inhibition in vivo at 25 mg/kg (Rattus norvegicus [15]): 1%

CC1(C)OC(/C=C/c2ccc(S(C)(=O)=O)cc2)=CC1=O
inhibition in vivo at 25 mg/kg (Rattus norvegicus [6]): 56%

CC1(C)OC(/C=C/c2ccc(F)cc2)=CC1=O
ED50 (Rattus norvegicus [1]): 11 mg/kg | ED50 (Rattus norvegicus [2]): 50 mg/kg | Inhibition (Rattus norvegicus [7]): 61% | Inhibition (Rattus norvegicus [4]): 25% | Inhibition (Rattus norvegicus [13]): 50%

CC1(C)OC(c2ccc(Cl)cc2)=CC1=O
inhibition in vivo at 25 mg/kg (Rattus norvegicus [6]): 29%

CC1(C)OC(/C=C/c2cc(Cl)cc(Cl)c2)=CC1=O
inhibition in vivo at 25 mg/kg (Rattus norvegicus [6]): 63%

CC1(c2ccc(F)cc2)OC(/C=C/c2ccc(C#N)cc2)=CC1=O (configuration not stated)
inhibition in vivo at 10 mg/kg (Rattus norvegicus [8]): 1%

CC1(c2ccccc2)OC(/C=C/c2ccsc2)=CC1=O (configuration not stated)
inhibition in vivo at 10 mg/kg (Rattus norvegicus [8]): 0%

CC1(C)OC(/C=C/c2ccccc2)=CC1=O
ED50 (Rattus norvegicus [1]): 17 mg/kg

CC1(C)OC(/C=C/c2ccnc3ccccc23)=CC1=O
ED50 (Rattus norvegicus [1]): 2.5 mg/kg

CC1(C)OC(/C=C/c2ccc(Cl)c(Cl)c2)=CC1=O
inhibition in vivo at 25 mg/kg (Rattus norvegicus [6]): 45%

C/C(=C\c1ccccc1)C1=CC(=O)C(C)(C)O1
inhibition in vivo at 10 mg/kg (Rattus norvegicus [8]): 0%

CC1(C)OC(c2ccccc2)=CC1=O
ED50 (Rattus norvegicus [1]): 19 mg/kg

CC1(C)OC(/C=C/c2ccncc2)=CC1=O
ED50 (Rattus norvegicus [1]): 4 mg/kg | ED50 (Rattus norvegicus [2]): 20 mg/kg | Inhibition (Rattus norvegicus [13]): 46%

COc1ccc(C2=CC(=O)C(C)(C)O2)cc1
Inhibition (Rattus norvegicus [14]): 30%

CC1(C)OC(/C=C/c2ccc(Br)cc2)=CC1=O
ED50 (Rattus norvegicus [1]): 18 mg/kg

CC(=O)c1ccc2c(c1)C(=O)C1(CC1)O2 [SPIZOFURONE]
ED50 (Rattus norvegicus [1]): 10 mg/kg | ED50 (Rattus norvegicus [2]): 100 mg/kg | Inhibition (Rattus norvegicus [16]): 78% | Inhibition (Rattus norvegicus [17]): 95% | Inhibition (Rattus norvegicus [7]): 72% | Inhibition (Rattus norvegicus [13]): 44% | Inhibition (Rattus norvegicus [18]): 0%
